Data on 30 compounds can be found in ChEMBL document CHEMBL1145826, “New pyrimido[5,4-b]indoles as ligands for alpha(1)-adrenoceptor subtypes” (J Med Chem, 2003).

The target of assay [1] is T1, Alpha-1B adrenergic receptor (Homo sapiens, UniProt P35368).
T1 sequence (P35368 whole entry): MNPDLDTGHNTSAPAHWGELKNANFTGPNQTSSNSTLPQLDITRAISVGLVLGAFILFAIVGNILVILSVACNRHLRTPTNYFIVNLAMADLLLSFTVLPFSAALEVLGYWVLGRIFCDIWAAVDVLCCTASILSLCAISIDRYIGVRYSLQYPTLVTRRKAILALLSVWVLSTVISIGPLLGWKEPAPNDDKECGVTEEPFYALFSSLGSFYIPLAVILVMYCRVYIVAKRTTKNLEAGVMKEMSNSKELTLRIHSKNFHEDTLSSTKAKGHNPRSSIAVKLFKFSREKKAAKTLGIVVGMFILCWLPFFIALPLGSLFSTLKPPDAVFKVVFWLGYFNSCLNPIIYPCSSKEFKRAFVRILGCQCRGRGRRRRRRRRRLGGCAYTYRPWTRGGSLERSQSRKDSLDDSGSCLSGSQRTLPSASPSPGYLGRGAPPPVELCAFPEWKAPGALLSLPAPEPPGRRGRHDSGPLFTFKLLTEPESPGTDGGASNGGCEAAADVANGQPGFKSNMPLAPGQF
Description: In vitro binding affinity at human Alpha-1B adrenergic receptor. In short, it runs like this:
(§1)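 Human α1A-, α1B- or α1D-AR stably expressed in HEK293 cells (calcium phosphate transfection, subclones chosen for high expression); membranes from scraped, homogenized cells spun at 30000g. Three experiments in duplicate, mean ± SE.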

Assay [2] has as its target T2, Alpha-1D adrenergic receptor (Homo sapiens, UniProt P25100).
T2 sequence (P25100 whole entry): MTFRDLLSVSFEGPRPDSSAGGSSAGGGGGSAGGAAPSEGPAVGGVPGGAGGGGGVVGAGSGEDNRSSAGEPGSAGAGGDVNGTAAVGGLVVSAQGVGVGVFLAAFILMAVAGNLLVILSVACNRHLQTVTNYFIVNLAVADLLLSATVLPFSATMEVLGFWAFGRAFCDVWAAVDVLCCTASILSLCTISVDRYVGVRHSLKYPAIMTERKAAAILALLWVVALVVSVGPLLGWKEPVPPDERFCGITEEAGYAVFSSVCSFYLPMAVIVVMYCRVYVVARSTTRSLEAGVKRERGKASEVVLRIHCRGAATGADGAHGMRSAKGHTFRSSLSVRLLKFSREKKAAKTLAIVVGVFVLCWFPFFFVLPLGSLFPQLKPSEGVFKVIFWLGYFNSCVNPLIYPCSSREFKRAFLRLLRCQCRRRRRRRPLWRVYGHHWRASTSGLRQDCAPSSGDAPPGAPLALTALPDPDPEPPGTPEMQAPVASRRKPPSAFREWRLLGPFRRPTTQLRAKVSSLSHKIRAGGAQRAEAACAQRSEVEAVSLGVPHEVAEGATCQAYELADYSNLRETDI
Description: Binding affinity towards Alpha-1D adrenergic receptor. In short, it runs like this: as §1

Assay [3] concerns the target T3, Alpha-1A adrenergic receptor (Homo sapiens, UniProt P35348).
T3 sequence (P35348 whole entry): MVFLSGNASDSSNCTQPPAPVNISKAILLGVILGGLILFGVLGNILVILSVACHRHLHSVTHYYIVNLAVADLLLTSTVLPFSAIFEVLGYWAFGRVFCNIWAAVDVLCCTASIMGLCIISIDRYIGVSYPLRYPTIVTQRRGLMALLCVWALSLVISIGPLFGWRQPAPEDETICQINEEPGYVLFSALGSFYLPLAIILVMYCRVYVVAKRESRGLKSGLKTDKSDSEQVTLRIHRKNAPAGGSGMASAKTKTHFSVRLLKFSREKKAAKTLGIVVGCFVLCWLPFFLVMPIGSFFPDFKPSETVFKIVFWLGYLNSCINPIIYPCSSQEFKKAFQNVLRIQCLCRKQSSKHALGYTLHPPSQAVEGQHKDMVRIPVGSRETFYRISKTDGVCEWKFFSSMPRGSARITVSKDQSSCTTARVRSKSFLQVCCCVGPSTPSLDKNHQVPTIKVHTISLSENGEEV
Description: Binding affinity towards Alpha-1A adrenergic receptor. In short, it runs like this: as §1

The target of assay [4] is T2, Alpha-1D adrenergic receptor. Description: In vitro binding affinity at human Alpha-1D adrenergic receptor. In short, it runs like this: as §1
The target in assay [5] is T3, Alpha-1A adrenergic receptor. Description: In vitro binding affinity at human Alpha-1A adrenergic receptor. A digest of the protocol:
as §1

The species entered for another assay is Rattus norvegicus. Description: Inhibition of [3H]inositol Phosphate formation by 100 uM norepinephrine in rat hippocampal slices. It counts as functional, Hippocampus. A digest of the protocol:
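Rat hippocampal slices equilibrated in Krebs-Henseleit buffer (pH 7.4, 95% O2/5% CO2) at 37 °C for 30 min, labeled 60 min with 0.3 µM myo-[2-3H]inositol. LiCl 7 mM added, then 100 µM norepinephrine 10 min later, test compound (1 µM) 5 min before agonist. After 60 min, stopped with chloroform/methanol; [3H]inositol monophosphate isolated by anion exchange, dpm/mg protein, ≥4 determinations.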

Assay [6] has as its target Adrenergic receptor alpha-1 (Homo sapiens) (UniProt P35348+P25100+P35368). Description: Selectivity for alpha 1A-Adrenergic receptors compared to 1D-Adrenergic receptors. It counts as protein assay.

For `O=c1[nH]c2c([nH]c3ccccc32)c(=O)n1CCN1CCN(c2ccccc2O)CC1`, the values for the Ki in assay [1], in assay [2] and in assay [3] were 11.7 nM, 0.631 nM and 8.91 nM, respectively.

Take `CC(C)c1ccc(N2CCN(CCn3cnc4c5ccccc5nc-4c3O)CC2)cc1`: the Ki in assay [1], in assay [2] and in assay [3] was greater than 10000 nM in each case.

Regarding `COc1ccccc1C1CCN(CCn2c(=O)[nH]c3c([nH]c4ccccc43)c2=O)CC1`, the Ki in assay [1] was 2.88 nM; in assay [2], 0.933 nM; in assay [3], 1.55 nM.

Turning to `C[C@H](CN1CCN(c2cc(F)c(F)cc2F)CC1)N1C(=O)CC2(CCCC2)CC1=O`, the Ki was 1.6 nM in assay [4] and 294 nM in assay [5].

Take `CCc1nc2c3ccccc3nc-2c(O)n1CCCN1CCN(c2ccccc2OC)CC1`: the Ki in assay [1] was 27.5 nM; in assay [2] it was 12.6 nM; in assay [3], 10.7 nM.

Take `CCC(C)c1ccc(N2CCN(CCn3c(=O)[nH]c4c([nH]c5ccccc54)c3=O)CC2)cc1` (configuration not stated): the inhibitory constant (Ki) in assay [2] is 60.3 nM.

With `O=c1[nH]c2c([nH]c3ccccc32)c(=O)n1CCN1CCN2c3ccccc3OCC2C1` (configuration not stated), the Ki is 7760 nM in assay [1], 126 nM in assay [2] and 7940 nM in assay [3].

Regarding `O=c1[nH]c2c([nH]c3ccccc32)c(=O)n1CCN1CCN(c2ccccc2Cl)CC1`, the Ki in assay [1] is 2.57 nM; in assay [2], 3.63 nM; in assay [3], 4.68 nM.

As for `CC(C)c1ccc(N2CCN(CCn3c(=O)[nH]c4c([nH]c5ccccc54)c3=O)CC2)cc1`, the Ki in assay [1] was 9550 nM; in assay [2], 35.5 nM.

In assay [4], `COc1ccccc1N1CCN(Cn2nc(-c3ccccc3)c3c(C)onc3c2=O)CC1` had a Ki of 316 nM.

Take `N#CCc1ccc(N2CCN(CCn3c(=O)[nH]c4c([nH]c5ccccc54)c3=O)CC2)cc1`: in assay [2], affinity was put at a Ki of 10 nM.

For `O=c1[nH]c2c([nH]c3ccccc32)c(=O)n1CCN1CCN(c2ccc(C3CCCCC3)cc2)CC1`, in assay [3], the inhibition at 1 µM stood at 7%.

On to `COc1ccccc1N1CCN(CCn2c(C)nc3c4ccccc4nc-3c2O)CC1`, for which the Ki in assay [1] was 20.9 nM.

Turning to `COc1ccccc1N1CCN(CCn2c(=O)[nH]c3c([nH]c4ccccc43)c2=O)CC1`, in the assay filed under Rattus norvegicus, the Activity is reported as 3987 dpm (mg of protein)-1. The compound further gave a Ki in assay [1] of 1.82 nM.

On to `COc1ccccc1N1CCN(CCCn2c(C)nc3c4ccccc4nc-3c2O)CC1`, for which the Ki in assay [1] is 26.9 nM; in assay [2] it was 2.57 nM; in assay [3], 4.9 nM.

Compound `CC(C)c1ccc(N2CCN(CCn3c(=O)[nH]c4c(sc5ccccc54)c3=O)CC2)cc1` gave a Ki in assay [2] of 126 nM.

Turning to `CC(C)(C)c1ccc(N2CCN(CCn3c(=O)[nH]c4c([nH]c5ccccc54)c3=O)CC2)cc1`, the Activity in the assay listed under Rattus norvegicus is recorded as 10390 dpm (mg of protein)-1. Besides, the inhibition at 1 µM in assay [3] was found to be 8%.

As for `CCc1nc2c3ccccc3nc-2c(O)n1CCN1CCN(c2ccccc2OC)CC1`, the figures for the Ki in assay [1], in assay [2] and in assay [3] were 245 nM, 6.92 nM and 49 nM, respectively.

Regarding `CCOc1ccccc1N1CCN(CCn2cnc3c4ccccc4nc-3c2O)CC1`, the Ki in assay [1] was 61.7 nM; in assay [2], 6.03 nM; in assay [3], 9.77 nM.

Consider `C=Cc1sc2ccc(Cl)c3c2c1CN(C)CC3`, for which, in assay [6], the Ratio came out at 22.5.

Turning to `CC(C)(C)c1ccc(N2CCN(CCn3cnc4c5ccccc5nc-4c3O)CC2)cc1`, the Ki in assay [1], in assay [2] and in assay [3] was greater than 10000 nM each time.

In the case of `COc1ccccc1N1CCN(CCn2nc(-c3ccccc3)c3c(C)onc3c2=O)CC1`, the Ki in assay [1] is 31.1 nM; in assay [4], 1.5 nM; in assay [5] it was 1.4 nM. In addition, in assay [6], the Ratio stood at 0.9.

On to `Cc1nc2c3ccccc3nc-2c(O)n1CCN1CCN(c2ccc(C(C)C)cc2)CC1`, for which the Ki in assay [1] was 4070 nM; in assay [2], 1700 nM; in assay [3], 3550 nM.

With `Cc1nc2c3ccccc3nc-2c(O)n1CCN1CCN(c2ccc(C(C)(C)C)cc2)CC1`, the Ki in assay [1] was 2040 nM; in assay [2] it was 97.7 nM; in assay [3], 603 nM.

Turning to `COc1ccccc1N1CCN(CCCn2cnc3c4ccccc4nc-3c2O)CC1`, the Ki in assay [1] is 162 nM; in assay [2], 16.2 nM; in assay [3], 16.6 nM.

As to `COc1ccccc1N1CCN(CCn2cnc3c4ccccc4nc-3c2O)CC1`, the Ki in assay [1] is 13.8 nM; in assay [2], 0.724 nM; in assay [3], 1.41 nM.

With `CCOc1ccccc1N1CCN(CCn2c(=O)[nH]c3c([nH]c4ccccc43)c2=O)CC1`, the figures for the Ki in assay [1], in assay [2] and in assay [3] were 14.5 nM, 1.58 nM and 7.24 nM, respectively.

For `CCCCc1ccc(N2CCN(CCn3c(=O)[nH]c4c([nH]c5ccccc54)c3=O)CC2)cc1`, affinity in assay [2] was put at a Ki of 245 nM.

`Cc1nc2c3ccccc3nc-2c(O)n1CCN1CCN2c3ccccc3OCC2C1` (configuration not stated): the Ki in assay [1], in assay [2] and in assay [3] was greater than 10000 nM throughout.

Turning to `COc1cc2c(cc1O)CCN1Cc3c(ccc(O)c3OC)C[C@@H]21`, the results for the Ki in assay [1], in assay [4] and in assay [5] were 360 nM, 25 nM and 616 nM, respectively. Also, in assay [6], the Ratio is 24.6.

A word on the Ki: it is the equilibrium dissociation constant of an inhibitor or competing ligand from its target. A lower Ki goes with a stronger hold on the target. As a reminder, the inhibition is the percentage by which the read-out fell short of the control. A lower inhibition goes with little suppression.
